Where a SMILES comes first, the peptide text is derived from it.
Tests used:
Oryctolagus cuniculus [1] = species: Oryctolagus cuniculus; assay: The compound was tested (0.5 micro M) in vitro on rabbit jugular vein for residual response in presence of ultraviolet light; assay type: functional
How it was run: (§1)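 Jugular vein strips were challenged twice with BK and checked with 1 µM [Nle¹¹]substance P and 7 µM histamine. They were then incubated with 100 µM (4'-amino)Phe plus the photolabel and irradiated 10 min around 365 nm (18 mW/cm²) at maximal contraction or after 5 min. This was done once or twice. BK response at 60 min was expressed as percent of reference tissues, rechecked every 45 min.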

[2] = target: T1, B1 bradykinin receptor (Homo sapiens) (UniProt P46663); assay: Intrinsic activity was determined; assay type: functional; details: Oryctolagus cuniculus
T1 sequence (whole entry): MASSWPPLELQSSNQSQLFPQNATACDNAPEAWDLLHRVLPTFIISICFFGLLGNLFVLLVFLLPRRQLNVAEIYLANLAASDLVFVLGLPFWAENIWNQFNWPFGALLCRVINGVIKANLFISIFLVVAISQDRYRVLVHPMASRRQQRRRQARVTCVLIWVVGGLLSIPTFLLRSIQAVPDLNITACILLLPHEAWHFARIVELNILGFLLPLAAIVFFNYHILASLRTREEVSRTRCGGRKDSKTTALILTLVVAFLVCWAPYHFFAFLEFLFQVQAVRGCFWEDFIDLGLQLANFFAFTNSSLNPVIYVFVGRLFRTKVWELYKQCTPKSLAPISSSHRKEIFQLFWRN

[3] = target: T2, B2 bradykinin receptor (Homo sapiens) (UniProt P30411); assay: Percent agonistic activity in rabbit jugular vein expressing B2 receptor relative to bradykinin; assay type: functional; details: Oryctolagus cuniculus
T2 sequence (whole entry): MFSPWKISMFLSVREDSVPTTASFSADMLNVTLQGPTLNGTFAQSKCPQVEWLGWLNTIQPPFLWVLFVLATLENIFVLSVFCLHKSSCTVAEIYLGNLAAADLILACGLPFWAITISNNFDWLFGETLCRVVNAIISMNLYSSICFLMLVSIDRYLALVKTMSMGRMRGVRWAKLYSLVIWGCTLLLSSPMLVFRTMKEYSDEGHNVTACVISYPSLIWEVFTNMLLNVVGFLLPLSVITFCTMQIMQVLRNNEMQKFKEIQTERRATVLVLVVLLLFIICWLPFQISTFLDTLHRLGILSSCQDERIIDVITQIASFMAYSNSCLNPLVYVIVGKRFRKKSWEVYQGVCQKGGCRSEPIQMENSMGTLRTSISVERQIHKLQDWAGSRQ
How it was run: (§2)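 Isolated rabbit jugular vein strips were equilibrated about 2 h with protease inhibitor SQ 14225 (100 ng/mL) under incandescent light, with no UV. pD₂ was taken as −log of the half-maximal concentration. Relative affinity is given as percent of BK. Specificity was checked by desensitization with BK or an analogue. Antagonists were given as pA₂ from the ID₅₀ that reduces a double agonist dose to a single-dose response.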

[4] = system: B2 bradykinin receptor (Oryctolagus cuniculus); assay: In vitro 50 % Maximal response in jugular vein expressing B2 receptor
[5] = system: B2 bradykinin receptor (Oryctolagus cuniculus); assay: In vitro 50 % Maximal response in rabbit jugular vein expressing B2 receptor
Oryctolagus cuniculus [6] = species: Oryctolagus cuniculus; assay: The compound was tested in vitro (0.1 uM) on rabbit jugular vein for residual response in presence of ultraviolet light; assay type: functional; how it was run: as §1
[7] = target: T2, B2 bradykinin receptor (Homo sapiens); assay: In vitro 50 % Maximal response in jugular vein expressing B2 receptor; assay type: functional; details: Oryctolagus cuniculus; how it was run: as §2
Oryctolagus cuniculus [8] = species: Oryctolagus cuniculus; assay: The compound was tested in vitro (2.0 uM) on rabbit jugular vein for residual response in absence of ultraviolet light; assay type: functional
How it was run: (§3)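 Jugular vein strips were treated exactly as in the photolabeling protocol (scavenger 100 µM (4'-amino)Phe plus analogue) but without light. Residual BK response was measured 60 min after the last treatment against reference tissues. Results were discarded if reference tissues lost over 25% sensitivity.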

Oryctolagus cuniculus [9] = species: Oryctolagus cuniculus; assay: The compound was tested in vitro (1.0 uM) on rabbit jugular vein for residual response in presence of ultraviolet light; assay type: functional; how it was run: as §1
Oryctolagus cuniculus [10] = species: Oryctolagus cuniculus; assay: Competitive protection towards rabbit jugular vein in the presence of light; assay type: functional
How it was run: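 Rabbit jugular vein strips (B2), with SQ 14225 100 ng/mL present after about 2 h equilibration. 5 µM BK added before the photolabel, scavenger (4'-amino)Phe 100 µM, and 10 min irradiation around 365 nm (18 mW/cm²). Residual BK response read 60 min after treatment, relative to reference tissues.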

Oryctolagus cuniculus [11] = species: Oryctolagus cuniculus; assay: The compound was tested in vitro (0.1 uM) on rabbit aorta for residual response in presence of ultraviolet light; assay type: functional; details: in the assay text read “rabbit jugular vein” for “rabbit aorta”
How it was run: (§4)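 Aorta strips in cycloheximide were challenged twice with [des-Arg⁹]BK and checked with 3 µM noradrenaline and 0.2 µM [Sar¹]angiotensin II. They were then incubated with 100 µM (4'-amino)Phe plus the photolabel and irradiated 10 min around 365 nm (18 mW/cm²). This was done once or twice. Residual [des-Arg⁹]BK response at 60 min was expressed as percent of reference tissues.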

Oryctolagus cuniculus [12] = species: Oryctolagus cuniculus; assay: The compound was tested in vitro (0.2 uM) on rabbit jugular vein for residual response in presence of ultraviolet light; assay type: functional; how it was run: as §1
Oryctolagus cuniculus [13] = species: Oryctolagus cuniculus; assay: The compound was tested in vitro on rabbit aorta for residual response in presence of ultraviolet light; assay type: functional; how it was run: as §4
Oryctolagus cuniculus [14] = species: Oryctolagus cuniculus; assay: Competitive protection towards rabbit aorta in the presence of light; assay type: functional
How it was run: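 Rabbit aorta strips (B1), with cycloheximide 10 µg/mL present after 3 h equilibration. Tissue pretreated with 50 µM [Leu⁸,des-Arg⁹]BK before the photolabel, scavenger (4'-amino)Phe 100 µM, and 10 min irradiation around 365 nm (18 mW/cm²). Residual [des-Arg⁹]BK response read 60 min after treatment, relative to reference tissues.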

Oryctolagus cuniculus [15] = species: Oryctolagus cuniculus; assay: In vitro 50 % Maximal response in rabbit aorta expressing B1 receptor; assay type: functional; details: read-out: ED50 (the source's name)
Oryctolagus cuniculus [16] = species: Oryctolagus cuniculus; assay: The compound was tested in vitro (3 uM) on rabbit jugular vein for residual response in absence of ultraviolet light; assay type: functional; how it was run: as §3
[17] = system: B2 bradykinin receptor (Oryctolagus cuniculus); assay: Relative affinity against B2 receptor relative to bradykinin
[18] = system: B2 bradykinin receptor (Oryctolagus cuniculus); assay: Agonistic activity (pD2) in rabbit jugular vein expressing B2 receptor relative to bradykinin
Oryctolagus cuniculus [19] = species: Oryctolagus cuniculus; assay: The compound was tested in vitro on rabbit aorta for residual response in absence of ultraviolet light; assay type: functional
How it was run: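 Aorta strips were treated as in the photolabeling protocol but without light, or with light alone. Residual [des-Arg⁹]BK response was measured 60 min later against reference tissues. Darkroom testing was done in triplicate for the visible-light-absorbing analogue.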

**Q.** What does the source list for `NC(N)=NCCC[C@H](NC(=O)[C@H](Cc1ccccc1)NC(=O)[C@@H]1CCCN1C(=O)[C@H](CO)NC(=O)[C@H](Cc1ccc([N+](=O)[O-])cc1)NC(=O)CNC(=O)[C@@H]1CCCN1C(=O)[C@@H]1CCCN1C(=O)[C@@H](N)CCCN=C(N)N)C(=O)O` (HELM PEPTIDE1{R.P.P.G.[O=C([C@H](Cc1ccc([N+](=O)[O-])cc1)N[*:1])[*:2]].S.P.F.R}$$$$V2.0)?
**A.** Response (Oryctolagus cuniculus [1]): 88%; Alpha E [2]: 1; Relative affinity [3]: 7%; ED50 [4]: 24 nM; pD [5]: 7.62 M

**Q.** Which Response (Oryctolagus cuniculus [6]) does the source give for `NC(N)=NCCC[C@H](NC(=O)[C@H](Cc1ccc([N+](=O)[O-])cc1)NC(=O)[C@@H]1CCCN1C(=O)[C@H](CO)NC(=O)[C@H](Cc1ccccc1)NC(=O)CNC(=O)[C@@H]1CCCN1C(=O)[C@@H]1CCCN1C(=O)[C@@H](N)CCCN=C(N)N)C(=O)O` (HELM PEPTIDE1{R.P.P.G.F.S.P.[O=C([C@H](Cc1ccc([N+](=O)[O-])cc1)N[*:1])[*:2]].R}$$$$V2.0) here?
**A.** 91%

**Q.** And the Alpha E [2]?
**A.** 1

**Q.** And the ED50 [7]?
**A.** 6.6 nM

**Q.** And the Relative affinity [3]?
**A.** 25%

**Q.** How did the Response (Oryctolagus cuniculus [8]) turn out when `N#[N+]c1ccc(C[C@H](NC(=O)[C@@H]2CCCN2C(=O)[C@H](CO)NC(=O)[C@H](Cc2ccccc2)NC(=O)CNC(=O)[C@@H]2CCCN2C(=O)[C@@H]2CCCN2C(=O)[C@@H](N)CCCN=C(N)N)C(=O)N[C@@H](CCCN=C(N)N)C(=O)O)cc1` (HELM PEPTIDE1{R.P.P.G.F.S.P.[N#[N+]c1ccc(C[C@H](N[*:1])C(=O)[*:2])cc1].R}$$$$V2.0) was run?
**A.** 94%

**Q.** And the Alpha E [2]?
**A.** 1

**Q.** What about the ED50 [7] of the same molecule?
**A.** 25 nM

**Q.** And the Relative affinity [3]?
**A.** 9%

**Q.** How did the Response (Oryctolagus cuniculus [9]) turn out when `[N-]=[N+]=Nc1ccc(C[C@H](NC(=O)CNC(=O)[C@@H]2CCCN2C(=O)[C@@H]2CCCN2C(=O)[C@@H](N)CCCNC(=N)N)C(=O)N[C@@H](CO)C(=O)N2CCC[C@H]2C(=O)N[C@@H](Cc2ccccc2)C(=O)N[C@@H](CCCNC(=N)N)C(=O)O)cc1` (HELM PEPTIDE1{R.P.P.G.[[N-]=[N+]=Nc1ccc(C[C@H](N[*:1])C(=O)[*:2])cc1].S.P.F.R}$$$$V2.0) was run?
**A.** 44%

**Q.** And the Alpha E [2]?
**A.** 1

**Q.** What about the Competitive protection (Oryctolagus cuniculus [10]) of the same molecule?
**A.** 91

**Q.** And the ED50 [7]?
**A.** 10 nM

**Q.** What about the Relative affinity [3] of the same molecule?
**A.** 17%

**Q.** Which Response (Oryctolagus cuniculus [11]) does the source give for H-RPPGFSPFR-OH [BRADYKININ] here?
**A.** 92%

**Q.** What about the Alpha E [2] of the same molecule?
**A.** 1

**Q.** And the ED50 [7]?
**A.** 1.65 nM

**Q.** And the Relative affinity [3]?
**A.** 100%

**Q.** Which Response (Oryctolagus cuniculus [12]) does the source give for `[N-]=[N+]=Nc1ccc(C[C@H](NC(=O)[C@@H]2CCCN2C(=O)[C@H](CO)NC(=O)[C@H](Cc2ccccc2)NC(=O)CNC(=O)[C@@H]2CCCN2C(=O)[C@@H]2CCCN2C(=O)[C@@H](N)CCCN=C(N)N)C(=O)N[C@@H](CCCN=C(N)N)C(=O)O)cc1` (HELM PEPTIDE1{R.P.P.G.F.S.P.[[N-]=[N+]=Nc1ccc(C[C@H](N[*:1])C(=O)[*:2])cc1].R}$$$$V2.0) here?
**A.** 85%

**Q.** What about the Alpha E [2] of the same molecule?
**A.** 1

**Q.** And the ED50 [7]?
**A.** 7 nM

**Q.** And the Relative affinity [3]?
**A.** 23%

**Q.** With `[N-]=[N+]=Nc1ccc(C[C@H](NC(=O)[C@@H]2CCCN2C(=O)[C@H](CO)NC(=O)[C@H](Cc2ccccc2)NC(=O)CNC(=O)[C@@H]2CCCN2C(=O)[C@@H]2CCCN2C(=O)[C@@H](N)CCCN=C(N)N)C(=O)O)cc1` as the molecule, how does the Response (Oryctolagus cuniculus [13]) read?
**A.** 37%

**Q.** What about the Alpha E [2] of the same molecule?
**A.** 0

**Q.** What about the Competitive protection (Oryctolagus cuniculus [14]) of the same molecule?
**A.** 95

**Q.** And the EC50 (Oryctolagus cuniculus [15])?
**A.** 8560 nM

**Q.** `N#[N+]c1ccc(C[C@H](NC(=O)CNC(=O)[C@@H]2CCCN2C(=O)[C@@H]2CCCN2C(=O)[C@@H](N)CCCN=C(N)N)C(=O)N[C@@H](CO)C(=O)N2CCC[C@H]2C(=O)N[C@@H](Cc2ccccc2)C(=O)N[C@@H](CCCN=C(N)N)C(=O)O)cc1` (HELM PEPTIDE1{R.P.P.G.[N#[N+]c1ccc(C[C@H](N[*:1])C(=O)[*:2])cc1].S.P.F.R}$$$$V2.0) was tested. Which Response (Oryctolagus cuniculus [16]) did it give?
**A.** 92%

**Q.** And the Alpha E [2]?
**A.** 1

**Q.** What about the ED50 [7] of the same molecule?
**A.** 25 nM

**Q.** What about the Relative affinity [17] of the same molecule?
**A.** 9%

**Q.** What about the pD [18] of the same molecule?
**A.** 7.73 M

**Q.** How did the Response (Oryctolagus cuniculus [19]) turn out when `N#[N+]c1ccc(C[C@H](NC(=O)[C@@H]2CCCN2C(=O)[C@H](CO)NC(=O)[C@H](Cc2ccccc2)NC(=O)CNC(=O)[C@@H]2CCCN2C(=O)[C@@H]2CCCN2C(=O)[C@@H](N)CCCN=C(N)N)C(=O)O)cc1` was run?
**A.** 95%

**Q.** And the Alpha E [2]?
**A.** 1

**Q.** What about the EC50 (Oryctolagus cuniculus [15]) of the same molecule?
**A.** 824 nM

From ChEMBL document CHEMBL1121899, “Biological activities of photoaffinity labeling analogues of kinins and their irreversible effects on kinin receptors” (1981)
